In PMC9044819 (RSC Advances, 2021):
Values joined by “and” are separate entries in the source; they are usually repeats but may differ in a detail not shown here. Equal entries are not always repeated. Where two headings read alike, the source gives them in different places.

What was measured:
[1] = biological target: Human VEGFR-2 (Homo sapiens, UniProt P35968); test: In vitro VEGFR-2 assay; format: biochemical
[2] = tested on: BAX/Bcl-2 ratio; test: Western blot, BAX/Bcl-2 ratio in HepG-2; format: cell-based, human; settings: HepG-2 treated 24 h, 2.3 μM; control 1.00; mean ± SEM
Summary of the method: (§1)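 HepG-2 cells exposed 24 h to test compound at 2.3 μM, then probed by western blot for BAX, Bcl-2, active caspase-9 and active caspase-3. Each band is normalized to β-actin and expressed relative to control, and the BAX/Bcl-2 ratio is also tabulated. Values are mean ± SEM of three independent experiments, with significance flagged at p < 0.05, 0.01 and 0.001.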

[3] = tested on: HepG-2; test: MTT anti-proliferative assay, HepG-2; format: cell-based, human
[4] = tested on: Bcl-2; test: Western blot, Bcl-2 expression in HepG-2; format: cell-based, human
Summary of the method: as §1

[5] = tested on: caspase-9; test: Western blot, active caspase-9 in HepG-2; format: cell-based, human
Summary of the method: as §1

[6] = tested on: MCF-7; test: cells; format: cell-based, human
[7] = tested on: BAX; test: Western blot, BAX expression in HepG-2; format: cell-based, human
Summary of the method: as §1

[8] = tested on: HepG-2 cells; test: Cell cycle analysis; format: cell-based, human; settings: HepG-2, 17b 2.3 μM
[9] = tested on: primary rat hepatocytes; test: In vitro cytotoxicity against normal hepatic cells; format: cell-based; settings: HepG-2 vs primary rat hepatocytes
[10] = tested on: caspase-3; test: Western blot, active caspase-3 in HepG-2; format: cell-based, human
Summary of the method: as §1

[11] = HepG-2 treated 24 h, 2.3 μM, control 1.00, mean ± SEM

Chain of Human VEGFR-2 (P35968 20-1356): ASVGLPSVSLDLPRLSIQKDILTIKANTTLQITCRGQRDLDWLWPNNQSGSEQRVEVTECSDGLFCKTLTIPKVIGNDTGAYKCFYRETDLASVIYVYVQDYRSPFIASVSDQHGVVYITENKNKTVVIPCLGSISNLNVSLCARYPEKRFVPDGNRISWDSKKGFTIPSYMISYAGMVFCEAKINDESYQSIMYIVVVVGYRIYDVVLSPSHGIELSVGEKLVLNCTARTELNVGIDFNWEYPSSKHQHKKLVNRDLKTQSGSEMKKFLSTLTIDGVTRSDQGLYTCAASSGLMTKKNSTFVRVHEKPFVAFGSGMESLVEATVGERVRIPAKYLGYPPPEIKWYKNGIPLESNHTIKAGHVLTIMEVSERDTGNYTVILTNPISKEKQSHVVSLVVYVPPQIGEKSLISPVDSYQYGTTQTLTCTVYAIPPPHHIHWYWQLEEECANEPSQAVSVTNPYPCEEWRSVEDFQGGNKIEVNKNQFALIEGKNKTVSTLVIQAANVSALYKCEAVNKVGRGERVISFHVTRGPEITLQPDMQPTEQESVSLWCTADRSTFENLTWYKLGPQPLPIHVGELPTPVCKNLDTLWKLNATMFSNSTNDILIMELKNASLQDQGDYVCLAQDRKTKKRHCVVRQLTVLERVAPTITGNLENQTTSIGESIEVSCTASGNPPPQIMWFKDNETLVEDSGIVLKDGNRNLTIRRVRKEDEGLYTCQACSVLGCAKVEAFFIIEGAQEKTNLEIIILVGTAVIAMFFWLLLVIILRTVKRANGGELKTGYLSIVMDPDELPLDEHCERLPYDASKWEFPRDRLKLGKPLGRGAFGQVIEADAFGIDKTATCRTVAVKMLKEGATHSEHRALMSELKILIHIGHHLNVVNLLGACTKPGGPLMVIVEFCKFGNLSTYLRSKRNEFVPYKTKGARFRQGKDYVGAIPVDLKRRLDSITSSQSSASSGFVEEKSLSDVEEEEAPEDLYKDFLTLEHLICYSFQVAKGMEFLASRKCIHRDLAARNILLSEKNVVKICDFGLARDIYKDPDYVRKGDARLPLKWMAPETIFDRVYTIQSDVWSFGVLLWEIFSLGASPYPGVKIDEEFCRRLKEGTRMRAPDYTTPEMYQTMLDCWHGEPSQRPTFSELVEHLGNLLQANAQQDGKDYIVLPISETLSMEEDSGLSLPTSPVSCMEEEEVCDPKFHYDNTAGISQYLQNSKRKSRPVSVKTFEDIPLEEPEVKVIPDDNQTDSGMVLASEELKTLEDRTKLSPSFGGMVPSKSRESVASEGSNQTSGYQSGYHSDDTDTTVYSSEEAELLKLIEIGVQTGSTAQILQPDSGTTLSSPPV

CCCCNC(=O)c1ccc(NC(=O)CSc2nc3ccccc3nc2C)cc1 [Compound 15a, N-Butyl-4-(2-((3-methylquinoxalin-2-yl)thio)acetamido)benzamide]
IC50 [1]: 0.0231 ± 0.0008 µM

Cc1nc2ccccc2nc1SCC(=O)Nc1ccc(C(=O)Nc2cccc(Cl)c2)cc1 [Compound 15b, N-(3-Chlorophenyl)-4-(2-((3-methylquinoxalin-2-yl)thio)acetamido)benzamide]
IC50 [1]: 0.0034 ± 0.0002 µM

Cc1nc2ccccc2nc1SCC(=O)Nc1ccc(C(=O)Nc2ccc(O)cc2)cc1 [Compound 15c, N-(4-Hydroxyphenyl)-4-(2-((3-methylquinoxalin-2-yl)thio)acetamido)benzamide]
IC50 [1]: 0.0278 ± 0.0012 µM

Cc1nc2ccccc2nc1SCC(=O)Nc1ccc(C(=O)Nc2ccc([N+](=O)[O-])cc2O)cc1 [Compound 15d, N-(2-Hydroxy-4-nitrophenyl)-4-(2-((3-methylquinoxalin-2-yl)thio)acetamido)benzamide]
IC50 [1]: 0.0315 ± 0.0013 µM

Cc1nc2ccccc2nc1SCC(=O)Nc1ccc(C(=O)NNC(=O)c2ccccc2O)cc1 [Compound 16, N-(4-(2-(2-Hydroxybenzoyl)hydrazine-1-carbonyl)phenyl)-2-((3-methylquinoxalin-2-yl)thio)acetamide]
IC50 [1]: 0.0185 ± 0.0008 µM

CCCCNC(=O)c1ccc(NC(=O)Cn2c(=O)c(C)nc3ccccc32)cc1 [Compound 17a, N-Butyl-4-(2-(3-methyl-2-oxoquinoxalin-1(2H)-yl)acetamido)benzamide]
IC50 [1]: 0.0112 ± 0.0004 µM

Cc1nc2ccccc2n(CC(=O)Nc2ccc(C(=O)Nc3cccc(Cl)c3)cc2)c1=O [Compound 17b, N-(3-Chlorophenyl)-4-(2-(3-methyl-2-oxoquinoxalin-1(2H)-yl)acetamido)benzamide]
Protein expression (normalized to β-actin) BAX/Bcl-2 ratio [2]: 9.30 ± 2.66 | IC50 ([3]; read-out: HepG-2 (IC50), MTT, mean ± S.D. of three experiments): 2.3 ± 0.2 µM | downregulation of Bcl-2 level ([4]; HepG-2, 2.3 μM): around 3 fold | Protein expression (normalized to β-actin) Bcl-2 [4, 11]: 0.32 ± 0.04 | increase of caspase-9 level compared to control cells ([5]; HepG-2, 2.3 μM): 1.74 fold | Protein expression (normalized to β-actin) Caspases-9 [5, 11]: 1.74 ± 0.20 | IC50 ([6]; read-out: MCF-7 (IC50), MTT, mean ± S.D. of three experiments): 2.8 ± 0.2 µM | boost of BAX level ([7]; HepG-2, 2.3 μM): approximately 4 fold | Protein expression (normalized to β-actin) BAX [7, 11]: 4.21 ± 0.60 | Cell cycle analysis (%) % G1 [8]: 40.03 ± 2.82 % | Cell cycle analysis (%) % G2/M [8]: 30.38% and 30.38 ± 2.93 % | Cell cycle analysis (%) % S [8]: 28.31 ± 1.01% | Cell cycle analysis (%) % Sub-G1 [8]: 1.27 ± 0.17% | cytotoxic activity against cancer HepG-2 cell line more than against normal hepatic cells [9]: 10 fold | increase of caspase-3 level compared to control cells ([10]; HepG-2, 2.3 μM): 1.8 fold | Protein expression (normalized to β-actin) Caspases-3 [10, 11]: 1.85 ± 0.26

Cc1nc2ccccc2n(CC(=O)Nc2ccc(C(=O)Nc3ccc(O)cc3)cc2)c1=O [Compound 17c, N-(4-Hydroxyphenyl)-4-(2-(3-methyl-2-oxoquinoxalin-1(2H)-yl)acetamido)benzamide]
IC50 [1]: 0.0139 ± 0.0005 µM

Cc1nc2ccccc2n(CC(=O)Nc2ccc(C(=O)Nc3ccc([N+](=O)[O-])cc3O)cc2)c1=O [Compound 17d, N-(2-Hydroxy-4-nitrophenyl)-4-(2-(3-methyl-2-oxoquinoxalin-1(2H)-yl)acetamido)benzamide]
IC50 ([3]; Homo sapiens, HepG2, read-out: HepG-2 (IC50, μM)): 22.4 ± 1.3 µM | IC50 ([6]; Homo sapiens, MCF7, read-out: MCF-7 (IC50, μM)): 35.2 ± 1.6 µM | IC50 [1]: 0.0112 ± 0.0003 µM

Cc1nc2ccccc2n(CC(=O)Nc2ccc(C(=O)NNC(=O)c3ccccc3O)cc2)c1=O [Compound 18, N-(4-(2-(2-Hydroxybenzoyl)hydrazine-1-carbonyl)phenyl)-2-(3-methyl-2-oxoquinoxalin-1(2H)-yl)acetamide]
IC50 [1]: 0.0112 ± 0.0002 µM

CNC(=O)c1cc(Oc2ccc(NC(=O)Nc3ccc(Cl)c(C(F)(F)F)c3)cc2)ccn1 [Sorafenib, sorafenib, reference compound]
cytotoxic activity against cancer HepG-2 cell line more than against normal hepatic cells [9]: 11 fold
